The record followed here is ChEMBL document CHEMBL3098030, “Explorations of substituted urea functionality for the discovery of new activators of the heme-regulated inhibitor kinase” (J Med Chem, 2013).

By IC50 is commonly meant the midpoint of a concentration-inhibition curve.

The target of the first experiment is Eukaryotic translation initiation factor 2-alpha kinase 1 (Homo sapiens) (UniProt Q9BQI3). The experiment is described as follows: Activation of HRI in human CRL-2813-pBISA-DL(ATF-4) reporter cells assessed as concentration required to obtain F-luciferase expression/R-luciferase expression ratio 3.
Chain of Eukaryotic translation initiation factor 2-alpha kinase 1 (Homo sapiens) (Q9BQI3 whole entry): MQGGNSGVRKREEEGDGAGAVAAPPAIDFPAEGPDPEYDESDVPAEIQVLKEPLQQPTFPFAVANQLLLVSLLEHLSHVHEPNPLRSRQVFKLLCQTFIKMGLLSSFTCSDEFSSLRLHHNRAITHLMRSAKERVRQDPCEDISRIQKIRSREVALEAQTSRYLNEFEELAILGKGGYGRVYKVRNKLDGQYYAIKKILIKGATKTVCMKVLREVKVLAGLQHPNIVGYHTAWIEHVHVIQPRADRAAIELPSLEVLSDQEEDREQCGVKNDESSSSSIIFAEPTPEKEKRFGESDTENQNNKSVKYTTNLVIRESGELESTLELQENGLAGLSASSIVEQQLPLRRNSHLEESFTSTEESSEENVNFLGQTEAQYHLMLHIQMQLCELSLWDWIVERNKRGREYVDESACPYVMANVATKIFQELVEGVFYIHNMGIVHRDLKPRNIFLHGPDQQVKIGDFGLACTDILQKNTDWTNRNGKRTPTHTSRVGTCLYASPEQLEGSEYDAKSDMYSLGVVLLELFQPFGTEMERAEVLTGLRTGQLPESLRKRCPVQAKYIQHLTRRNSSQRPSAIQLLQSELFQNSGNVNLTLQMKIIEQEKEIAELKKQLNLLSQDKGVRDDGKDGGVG
Settings: not given
Summed up:
(§1)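 Stably transfected CRL-2813-pBISA-DL(ATF-4) reporter cells treated with compounds in dose-response; firefly and renilla luciferases read by dual glow luciferase kit. Activity = firefly/renilla (F/R) ratio normalized to DMSO-treated wells (set at 1). Triplicate points fitted to logistic sigmoidal model by nonlinear least squares; C3X = concentration giving F/R = 3, Emax = maximal F/R.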
For the compound `O=C(Nc1cccc([N+](=O)[O-])c1)N[C@H]1CC[C@H](Oc2ccc(F)cc2)CC1`, the Activity stood at 11.4 µM.
Take `COC(=O)c1cccc(NC(=O)N[C@H]2CC[C@H](Oc3ccc(F)cc3)CC2)c1`: the Activity worked out at 17.1 µM.
With `Cc1cccc(NC(=O)N[C@H]2CC[C@H](Oc3ccc(F)cc3)CC2)c1`, the Activity stood at 24.1 µM.

The next experiment has the same target. The experiment is described as follows: Activation of HRI in human CRL-2813-pBISA-DL(ATF-4) reporter cells assessed as reduction of ternary complex at 30 uM by dual-luciferase reporter gene assay relative to control.
Settings: not given
The method in brief: as §1
For the compound `CSc1ccccc1NC(=O)N[C@H]1CC[C@H](Oc2ccc(F)cc2)CC1`, the Ratio stood at 0.92.
Regarding `O=C(Nc1ccc(Cl)cc1)N[C@H]1CC[C@H](Oc2ccc(F)cc2)CC1`, the Ratio was found to be 1.65.
In the case of `O=C(Nc1ccccc1[N+](=O)[O-])N[C@H]1CC[C@H](Oc2ccc(F)cc2)CC1`, the Ratio was 2.23.
On to `Cc1ccc(NC(=O)N[C@H]2CC[C@H](Oc3ccc(F)cc3)CC2)cc1`, for which the Ratio was determined as 1.05.
On to `O=C(Nc1ccc(Br)cc1)N[C@H]1CC[C@H](Oc2ccc(F)cc2)CC1`, for which the Ratio was 1.29.
With `O=C(Nc1cccc(C(=O)O)c1)N[C@H]1CC[C@H](Oc2ccc(F)cc2)CC1`, the Ratio came to 0.88.
Take `O=C(Nc1ccccc1)N[C@H]1CC[C@H](Oc2ccc(F)cc2)CC1`: the Ratio stood at 1.65.
As to `O=C(Nc1ccccc1F)N[C@H]1CC[C@H](Oc2ccc(F)cc2)CC1`, the Ratio was determined as 2.1.
Same read-out and setting: next, `O=C(Nc1ccccc1OC(F)(F)F)N[C@H]1CC[C@H](Oc2ccc(F)cc2)CC1`: 1.41.
The same measure, in the same setting: under `O=C(Nc1cccc(C(F)(F)F)c1)NC1CCCCC1` stands 1.87; under `O=C(Nc1ccc(F)cc1)N[C@H]1CC[C@H](Oc2ccc(F)cc2)CC1`, 0.98; under `CSc1ccc(NC(=O)N[C@H]2CC[C@H](Oc3ccc(F)cc3)CC2)cc1`, 1.07.
`COc1ccc(NC(=O)N[C@H]2CC[C@H](Oc3ccc(F)cc3)CC2)cc1`: the Ratio was determined as 0.83.
As for `COc1ccccc1NC(=O)N[C@H]1CC[C@H](Oc2ccc(F)cc2)CC1`, the Ratio is 1.51.
`O=C(Nc1cccc(C(F)(F)F)c1)N[C@H]1CC[C@H](O)CC1`: the Ratio stood at 0.89.
With `O=C(Nc1cccc([N+](=O)[O-])c1)N[C@H]1CC[C@H](Oc2ccc(F)cc2)CC1`, the Ratio came out at 7.47.
Regarding `COC(=O)c1cccc(NC(=O)N[C@H]2CC[C@H](Oc3ccc(F)cc3)CC2)c1`, the Ratio amounted to 6.83.
As for `O=C(Nc1ccccc1C(=O)O)N[C@H]1CC[C@@H](Oc2ccc(F)cc2)CC1`, the Ratio was 1.2.
Turning to `Cc1ccccc1NC(=O)N[C@H]1CC[C@H](Oc2ccc(F)cc2)CC1`, the Ratio was determined as 0.98.
With `Cc1cccc(NC(=O)N[C@H]2CC[C@H](Oc3ccc(F)cc3)CC2)c1`, the Ratio was found to be 4.73.

Test system in the next experiment: not listed separately
In words: Cytotoxicity against human CRL2813 cells after 5 days by SRB assay. It is filed as functional, cell-based. Particulars: CRL2813, 120 h. The method in brief:
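CRL-2813 melanoma or NIH/3T3 fibroblasts seeded in 96-well plates, exposed 5 days to 0.5–20 μM compound; fixed in cold 10% TCA, bound sulforhodamine B measured. % growth = 100×(T−T0)/(C−T0). IC50 derived; triplicate, three independent experiments.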
Background: The SRB assay estimates cell density from bound dye.
As for `CSc1ccccc1NC(=O)N[C@H]1CC[C@H](Oc2ccc(F)cc2)CC1`, the 50% inhibitory concentration (IC50) is more than 20 µM.
Same read-out and setting: next, `O=C(Nc1ccc(Cl)cc1)N[C@H]1CC[C@H](Oc2ccc(F)cc2)CC1`: more than 20 µM.
The same measure, in the same setting: next, `O=C(Nc1ccccc1[N+](=O)[O-])N[C@H]1CC[C@H](Oc2ccc(F)cc2)CC1`: 3.5 µM; `Cc1ccc(NC(=O)N[C@H]2CC[C@H](Oc3ccc(F)cc3)CC2)cc1`: more than 20 µM.
`O=C(Nc1ccc(Br)cc1)N[C@H]1CC[C@H](Oc2ccc(F)cc2)CC1` returned an IC50 of more than 20 µM.
`O=C(Nc1cccc(C(=O)O)c1)N[C@H]1CC[C@H](Oc2ccc(F)cc2)CC1`: the concentration for half-maximal inhibition (IC50) is more than 20 µM.
For `O=C(Nc1ccccc1)N[C@H]1CC[C@H](Oc2ccc(F)cc2)CC1`, it took 20 µM to reach half-maximal inhibition (IC50).
Regarding `O=C(Nc1ccccc1F)N[C@H]1CC[C@H](Oc2ccc(F)cc2)CC1`, the IC50 stood at 17.5 µM.
As to `O=C(Nc1ccccc1OC(F)(F)F)N[C@H]1CC[C@H](Oc2ccc(F)cc2)CC1`, the IC50 was more than 20 µM.
On the same count and under the same terms, next, `O=C(Nc1cccc(C(F)(F)F)c1)NC1CCCCC1`: 13.2 µM; `O=C(Nc1ccc(F)cc1)N[C@H]1CC[C@H](Oc2ccc(F)cc2)CC1`: 20 µM.
As for `CSc1ccc(NC(=O)N[C@H]2CC[C@H](Oc3ccc(F)cc3)CC2)cc1`, the IC50 is more than 20 µM.
`COc1ccc(NC(=O)N[C@H]2CC[C@H](Oc3ccc(F)cc3)CC2)cc1`: the IC50 is more than 20 µM.
In turn, `COc1ccccc1NC(=O)N[C@H]1CC[C@H](Oc2ccc(F)cc2)CC1` registered an IC50 of more than 20 µM.
`O=C(Nc1cccc(C(F)(F)F)c1)N[C@H]1CC[C@H](O)CC1` showed a half-maximal inhibitory concentration (IC50) of more than 20 µM.
On the same count and under the same terms, under `O=C(Nc1cccc([N+](=O)[O-])c1)N[C@H]1CC[C@H](Oc2ccc(F)cc2)CC1` stands 6.7 µM; under `COC(=O)c1cccc(NC(=O)N[C@H]2CC[C@H](Oc3ccc(F)cc3)CC2)c1`, 9.2 µM.
Same read-out and setting: under `O=C(Nc1ccccc1C(=O)O)N[C@H]1CC[C@@H](Oc2ccc(F)cc2)CC1` stands more than 20 µM; under `Cc1ccccc1NC(=O)N[C@H]1CC[C@H](Oc2ccc(F)cc2)CC1`, more than 20 µM.
Compound `Cc1cccc(NC(=O)N[C@H]2CC[C@H](Oc3ccc(F)cc3)CC2)c1` came in with an IC50 of 14.4 µM.
